Experimental data taken from publication PMC6392825 (ChemistryOpen, 2019).
≈ marks a conversion by molar mass, not a printed value.

What was measured:
[1] = Water solubility, shake flask method, 0.1 M phosphate buffer pH 6.8; assay type: physicochemical; details: 37 °C, pH 6.8, aqueous buffer, thermodynamic from solid
EA.hy926 [2] = test: Cytotoxicity, mitochondrial activity; assay type: cell-based; details: Homo sapiens, EA.hy 926, 72 h, read-out: IC50 MTT
Outline: (§1)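 Seeded at 20000 cells/well in DMEM and grown 24 h at 37 °C, 10% CO2. Medium was then replaced with serum-free medium holding test compound (25 mM DMSO stock) at various concentrations for 72 h, in triplicate; doxorubicin was the positive control. MTT (5 mg/mL stock in PBS) added for 2 h, formazan dissolved in DMSO, A570. IC50 derived from % surviving cells, reported as mean ± SD combined with SRB data.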

HepG2 [3] = test: Cytotoxicity, mitochondrial activity; assay type: cell-based; details: Homo sapiens, HepG2, 72 h, read-out: IC50 MTT
Outline: as §1

EA.hy926 [4] = test: Intracellular ROS assay; assay type: cell-based; details: for activity at 1 µM / activity at 10 µM: Homo sapiens, EA.hy 926, read-out: Intracellular ROS, percentage compared to the untreated control cells (ROS/SRB)
Outline: (§2)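 Cells seeded at 20000/well and grown 24 h at 37 °C, 10% CO2, then treated with test compound at 10 and 1 μM in serum-free medium. NAC and doxorubicin served as controls. After a PBS wash, cells were loaded with 20 μM DCFH-DA for 30 min, washed, and held 1 h in phenol red-free DMEM. Fluorescence read at ex 485/em 535 nm and normalized to SRB in the same well. Reported as % of untreated control, n ≥ 3, two-tailed t-test with unequal variances.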

CHO‐K1 = test: Intracellular ROS assay; assay type: cell-based, Chinese hamster; details: CHO‐K1, vs untreated control, 10 and 1 μM
Outline: as §2

Caco‐2 [5] = test: Intracellular ROS assay; assay type: cell-based; details: for activity at 1 µM / activity at 10 µM: Homo sapiens, Caco-2, read-out: Intracellular ROS, percentage compared to the untreated control cells (ROS/SRB); for change of intracellular ROS in words: Caco‐2, vs untreated control, 10 and 1 μM
Outline: as §2

Caco‐2 [6] = test: Cell growth inhibition, protein content; assay type: cell-based; details: Homo sapiens, Caco-2, 72 h, read-out: IC50 SRB
Outline: (§3)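 Cell lines from ATCC, grown in DMEM+glutamax with 1% NEAA, 1% P/S and 10% FBS at 37 °C, 10% CO2. Seeded at 20000 cells/well for 24 h, then exposed to test compound (25 mM DMSO stock) for three days. Fixed with cold TCA for 1 h at 4 °C, stained 30 min with 0.4% SRB in 1% acetic acid, dissolved in 10 mM Tris, A490. Triplicate; IC50 given as mean ± SD combined with MTT data (n ≥ 3).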

HepG2 [7] = test: Intracellular ROS assay; assay type: cell-based; details: for change of intracellular ROS in words: HepG2, vs untreated control, 10 and 1 μM; for activity at 1 µM / activity at 10 µM: Homo sapiens, HepG2, read-out: Intracellular ROS, percentage compared to the untreated control cells (ROS/SRB)
Outline: as §2

EA.hy926 [8] = test: Cell growth inhibition, protein content; assay type: cell-based; details: Homo sapiens, EA.hy 926, 72 h, read-out: IC50 SRB
Outline: as §3

HT‐29 [9] = test: Cytotoxicity, mitochondrial activity; assay type: cell-based; details: Homo sapiens, HT-29, 72 h, read-out: IC50 MTT
Outline: as §1

[10] = Chemical antioxidant capacity, FRAP assay
Caco‐2 [11] = test: Cytotoxicity, mitochondrial activity; assay type: cell-based; details: Homo sapiens, Caco-2, 72 h, read-out: IC50 MTT
Outline: as §1

HT‐29 [12] = test: Intracellular ROS assay; assay type: cell-based; details: for change of intracellular ROS in words: HT‐29, vs untreated control, 10 and 1 μM; for activity at 1 µM / activity at 10 µM: Homo sapiens, HT-29, read-out: Intracellular ROS, percentage compared to the untreated control cells (ROS/SRB)
Outline: as §2

HepG2 [13] = test: Cell growth inhibition, protein content; assay type: cell-based; details: Homo sapiens, HepG2, 72 h, read-out: IC50 SRB
Outline: as §3

HT‐29 [14] = test: Cell growth inhibition, protein content; assay type: cell-based; details: Homo sapiens, HT-29, 72 h, read-out: IC50 SRB
Outline: as §3

| SMILES | solubility at 90 min [1] [µM] | solubility at 24 h [1] [µM] | IC50 (EA.hy926 [2]) [µM] | IC50 (HepG2 [3]) [µM] | activity at 1 µM (EA.hy926 [4]) [%] | activity at 10 µM (EA.hy926 [4]) [%] | activity at 1 µM (Caco‐2 [5]) [%] | activity at 10 µM (Caco‐2 [5]) [%] | IC50 (Caco‐2 [6]) [µM] | activity at 1 µM (HepG2 [7]) [%] | activity at 10 µM (HepG2 [7]) [%] | IC50 (EA.hy926 [8]) [µM] | IC50 (HT‐29 [9]) [µM] | FRAP (Trolox equivalent per μM) [10] [Trolox equivalent per μM] | FRAP (curcumin equivalent per μM) [10] | IC50 (Caco‐2 [11]) [µM] | activity at 1 µM (HT‐29 [12]) [%] | activity at 10 µM (HT‐29 [12]) [%] | IC50 (HepG2 [13]) [µM] | IC50 (HT‐29 [14]) [µM] | also measured |
| --- | --- | --- | --- | --- | --- | --- | --- | --- | --- | --- | --- | --- | --- | --- | --- | --- | --- | --- | --- | --- | --- |
| COc1cc(/C=C/C(=O)/C=C(O)/C=C/c2ccc[nH]2)ccc1O [3 f, (1E,4Z,6E)‐5‐Hydroxy‐1‐(4‐hydroxy‐3‐methoxyphenyl)‐7‐(1H‐pyrrol‐2‐yl)hepta‐1,4,6‐trien‐3‐one] | 20.9 ± 1.7 (≈ 6.51 µg/mL) | 18.3 ± 0.4 (≈ 5.7 µg/mL) | 45.6 ± 0.9 | 31.7 ± 0.6 | 125 ± 9.7 | 132 ± 12.7 | 125 ± 3.5 | 147 ± 12 | 15.9 ± 2 | 98.9 ± 2.9 | 216 ± 13.7 | 33.8 ± 1.4 | 33.9 ± 0.4 | 0.56 | 0.54 curcumin equivalent per μM | 17.1 ± 0.4 | 117 ± 10.5 | 109 ± 2.6 | 7.1 ± 0.2 | 36.1 ± 2.3 | change of intracellular ROS in words (CHO‐K1): significantly increased ROS; change of intracellular ROS in words (HepG2 [7]): significantly increased ROS production; antioxidant activity in words, FRAP [10]: comparable to ascorbic acid; change of intracellular ROS in words (HT‐29 [12]): higher ROS signal |
| COc1cccc2c1C(=O)c1c(O)c3c(c(O)c1C2=O)C[C@@](O)(C(=O)CO)C[C@@H]3O[C@H]1C[C@H](N)[C@H](O)[C@H](C)O1 [Dox, doxorubicin, reference compound] |  |  | 4.1 ± 0.1 | 1.8 ± 0.1 | 108 ± 6.2 | 125 ± 5.1 | 121 ± 9.4 | 112 ± 3.9 | 9.2 ± 0.5 | 100 ± 4.1 | 119 ± 4.2 | 3.4 ± 0.4 | 4.8 ± 0.1 |  |  | 13 ± 0.5 | 116 ± 1.7 | 126 ± 1.8 | 1.3 ± 0.3 | 2.7 ± 0.1 | change of intracellular ROS in words (EA.hy926 [4]; EA.hy926, vs untreated control, 10 and 1 μM): significant increase in ROS generation; change of intracellular ROS in words (CHO‐K1): significant increase in ROS generation; change of intracellular ROS in words (Caco‐2 [5]): significant increase in ROS generation; change of intracellular ROS in words (HepG2 [7]): significant increase in ROS generation; change of intracellular ROS in words (HT‐29 [12]): significant increase in ROS generation |
| COc1cc(/C=C/C(=O)CC(=O)/C=C/c2ccc(O)c(OC)c2)ccc1O [Cur, curcumin, reference compound] | 2.7 ± 0.1 (≈ 0.995 µg/mL) |  | 46.8 ± 0.7 | 25.3 ± 0.9 | 100 ± 7.7 | 97.6 ± 5.7 | 131 ± 3.6 | 115 ± 7.2 | 39.1 ± 0.1 | 90.8 ± 12 | 101 ± 8.8 | 58.4 ± 4.2 | 43.4 ± 4.6 | 1.00 |  | 47.6 ± 1.5 | 106 ± 8.4 | 86.5 ± 4.5 | 22.1 ± 2.6 | 52.3 ± 3.8 |  |
| COc1cc(/C=C/C(=O)/C=C(O)/C=C/c2ccccn2)ccc1O [3 b, (1E,4Z,6E)‐5‐Hydroxy‐1‐(4‐hydroxy‐3‐methoxyphenyl)‐7‐(pyridin‐2‐yl)hepta‐1,4,6‐triene‐3‐one] | 9.9 ± 0.4 (≈ 3.2 µg/mL) | 11.6 ± 0.6 (≈ 3.75 µg/mL) | 1.1 ± 0.1 | 24.6 ± 4.8 | 100 ± 7 | 127 ± 4.9 | 92.7 ± 5.4 | 99.7 ± 6.2 | 25.8 ± 1.1 | 108 ± 6.7 | 91.9 ± 9.2 | 3.1 | 34.3 ± 2.7 | 0.41 | 0.40 curcumin equivalent per μM | 22.3 ± 0.9 | 80.8 ± 2.5 | 93.6 ± 3.1 | 20.6 ± 1.4 | 34.8 ± 1.2 |  |
| O=C(/C=C(O)/C=C/c1ccncc1)/C=C/c1c[nH]c2ccccc12 [3 i, (1E,4Z,6E)‐5‐Hydroxy‐1‐(1H‐indol‐3‐yl)‐7‐(pyridin‐4‐yl)hepta‐1,4,6‐trien‐3‐one] | 7.8 ± 0.1 (≈ 2.47 µg/mL) | 7.7 ± 0.6 (≈ 2.44 µg/mL) | 34.9 ± 1.3 | 48.5 ± 1.7 | 106 ± 10.5 | 119 ± 2.9 | 101 ± 5.1 | 89.7 ± 8.9 | 29.8 ± 2.3 | 125 ± 12 | 147 ± 12.8 | > 75 | 42 ± 1 | 0.19 | 0.18 curcumin equivalent per μM | 47.1 ± 1.6 | 73.3 ± 7.8 | 73.6 ± 5.3 | > 75 | 64.2 ± 2.76 |  |
| O=C(/C=C(O)/C=C/c1ccccn1)/C=C/c1c[nH]c2ccccc12 [3 j, (1E,4Z,6E)‐5‐Hydroxy‐1‐(1H‐indol‐3‐yl)‐7‐(pyridin‐2‐yl)hepta‐1,4,6‐trien‐3‐one] | 10.7 ± 0.4 (≈ 3.39 µg/mL) | 7.9 ± 0.2 (≈ 2.5 µg/mL) | 1.4 ± 0.2 | 38.9 ± 0.8 | 90.8 ± 2.4 | 111 ± 3.5 | 98.2 ± 2.6 | 84.9 ± 7 | 40.2 ± 1.9 | 92.6 ± 6.5 | 96.6 ± 5.9 | 3.7 ± 0.2 | 33.8 ± 3.5 | 0.16 | 0.15 curcumin equivalent per μM | 35.5 ± 0.4 | 114 ± 15.5 | 102 ± 6.4 | 34 ± 2.8 | 46 ± 3 |  |
| COc1cc(/C=C/C(=O)/C=C(O)/C=C/c2cccc3cnccc23)ccc1O [3 e, (1E,4Z,6E)‐5‐Hydroxy‐1‐(4‐hydroxy‐3‐methoxyphenyl)‐7‐(isoquinolin‐5‐yl)hepta‐1,4,6‐triene‐3‐one] | 1.1 ± 0.2 (≈ 0.411 µg/mL) | 1.4 ± 0.2 (≈ 0.523 µg/mL) | 5.2 ± 0.2 | 4.7 ± 0.2 | 96.3 ± 4.3 | 120 ± 4.4 | 92.8 ± 11.9 | 72.7 ± 5.1 | 17.7 ± 3 | 103 ± 5.1 | 96.7 ± 4.3 | 16.2 ± 0.6 | 1.3 ± 0.5 | 0.21 | 0.20 curcumin equivalent per μM | 6.9 ± 0.3 | 80.6 ± 4.8 | 67.6 ± 5.1 | 7.3 ± 0.3 | 10.7 ± 1.6 | change of intracellular ROS in words (Caco‐2 [5]): significantly decreased ROS production |
| COc1cc(/C=C/C(=O)/C=C(O)/C=C/c2c[nH]c3ccccc23)ccc1O [3 g, (1E,4Z,6E)‐5‐Hydroxy‐1‐(4‐hydroxy‐3‐methoxyphenyl)‐7‐(1H‐indol‐3‐yl)hepta‐1,4,6‐trien‐3‐one] | 7.6 ± 0.9 (≈ 2.75 µg/mL) | 13.2 ± 0.3 (≈ 4.77 µg/mL) | 19 ± 0.4 | 19.5 ± 0.6 | 129 ± 9.2 | 92.7 ± 6.1 | 102 ± 11.3 | 111 ± 3.1 | 37.9 ± 1.8 | 111 ± 14.5 | 104 ± 12 | 45.1 ± 2.6 | 12.9 ± 0.9 | 0.44 | 0.42 curcumin equivalent per μM | 5.8 ± 0.3 | 85.7 ± 1.3 | 90.4 ± 5.1 | 13.5 ± 1.1 | 40.5 ± 4.3 |  |
